Hits are enriched below; roughly 2.5% of the tested compounds scored in any of these assays.
FGF22 binding-1: binders of human FGF22 protein, primary screen, FGF22 synaptogenesis inhibitor project, biophysical, thermal shift, single point. Fibroblast growth factor 22 (Homo sapiens), Q9HCT0. recombinant FGF22 thermal shift, SYPRO orange fluorescence; percent of sucrose octasulfate shift, DMSO zero. activity (Tm shift, normalised), % at 9.99 µM. hit rate 1.5% among 340,000. AID 651658, 2012;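 active = mean Tm shift, scaled 0 neutral to 100 positive control, at about 1.3% or above, every replicate too, limit read from the data; inconclusive = no clear call, values can overlap the other calls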
E-sel inducer: E-selectin induction in HUVECs, primary screen, imaging, HUVEC, immunofluorescence imaging, single point; P16581; normalized: neutral wells 0, TNF-alpha wells 100; activation, % at 7.58 µM; hit rate 0.37% among 260,000;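 active = mean E-selectin-positive cell signal at least 10% of the positive control, reached in at least 60% of replicates, without over 20% cell loss; inconclusive = no rule given, readout overlaps actives, possibly toxicity-flagged; inactive = the rest, including those meeting only one limit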
Target sequence (P16581 whole entry, looked up): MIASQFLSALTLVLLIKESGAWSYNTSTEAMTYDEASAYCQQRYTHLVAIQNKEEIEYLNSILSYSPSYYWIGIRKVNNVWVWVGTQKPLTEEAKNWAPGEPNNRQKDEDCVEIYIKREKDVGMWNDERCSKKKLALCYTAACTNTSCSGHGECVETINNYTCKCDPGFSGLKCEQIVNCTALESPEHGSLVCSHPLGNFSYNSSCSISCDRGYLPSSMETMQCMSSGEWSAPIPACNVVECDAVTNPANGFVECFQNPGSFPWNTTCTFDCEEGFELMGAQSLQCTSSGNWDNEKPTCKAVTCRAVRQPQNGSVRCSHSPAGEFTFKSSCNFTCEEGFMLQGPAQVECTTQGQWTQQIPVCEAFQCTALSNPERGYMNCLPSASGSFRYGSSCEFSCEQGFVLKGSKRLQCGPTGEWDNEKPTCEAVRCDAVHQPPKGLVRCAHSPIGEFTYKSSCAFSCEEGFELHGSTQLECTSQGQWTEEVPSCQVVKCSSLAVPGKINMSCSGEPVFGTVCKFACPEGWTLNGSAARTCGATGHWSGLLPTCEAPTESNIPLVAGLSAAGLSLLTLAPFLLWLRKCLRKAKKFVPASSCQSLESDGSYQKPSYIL
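Read-out: % PE-positive cells | Test system: HUVEC | Doses: One compound dose added by pin transfer | Buffer or medium: EGM-2 over gelatin coat | Signal: Immunofluorescence imaging | Benchmarks: TNF-alpha, DMSO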
SIRT5 inh: SIRT5 desuccinylase inhibitors, primary screen, biochemical, fluorescence imaging, single point, set 5; NAD-dependent protein deacylase sirtuin-5, mitochondrial (Homo sapiens), Q9NXA8; Purified SirT5, succinyl-peptide AMC, trypsin-coupled fluorescence; inhibition, % at 15 µM; hit rate 1.1% among 330,000; in the data active = inhibition above about 15%; inconclusive = no clear call, values can overlap the other calls
S100A4 MyoIIA: inhibitors of S100A4-myosin IIA peptide binding, primary screen, biochemical, fluorescence polarization, TAMRA-MyoIIA peptide | hit rate 0.14% among 360,000 | Protein S100-A4 (Homo sapiens), P26447 | inhibition, % at 10.7 µM;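 active = mean inhibition of at least 70% across replicates, with every replicate also reaching that level; inconclusive = mean inhibition reaches 70% but some replicates fall short; inactive = mean inhibition below 70%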
Target sequence (P26447 whole entry, looked up): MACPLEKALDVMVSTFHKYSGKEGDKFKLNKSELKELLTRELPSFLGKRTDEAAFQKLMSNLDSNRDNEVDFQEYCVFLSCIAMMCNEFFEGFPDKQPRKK
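Material: S100A4 monomer protein | Medium: HEPES pH 7.2 with CaCl2, KCl, NaCl, DTT, Triton | Reagent: Labelled myosin peptide probe, 5 nM | Doses: One dose per compound | Times: 5 min incubation before reading | Benchmarks: Neutral control DMSO, positive control TFP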
miR-122 sensor: miR-122 Renilla sensor signal increase in Huh7, primary screen, miR-122 inhibitor project, cell-based, single point, plate reader | Huh7 miR-122 Renilla luciferase sensor, 48 h; neutral wells = 0, positive control = 100 | activation (reporter increase), % at 12.5 µM | hit rate 0.3% among 340,000;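 active = mean replicate activation score at least 90 and every replicate individually at or above 90; inconclusive = only one of the two criteria met; inactive = neither criterion met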;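 also: higher luciferase means less miR-122 activity so hits act as miR-122 inhibitors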
FGF22 binding-2: binders of human FGF22 protein, dose response, FGF22 synaptogenesis inhibitor project, biophysical, thermal shift, cherry-pick retest; shares compounds with FGF22 binding-1; recombinant FGF22 thermal shift, SYPRO orange fluorescence; thermal shift activity, °C (ΔTm) at 38 µM; hit rate 2% among 1,000; AID 720646, 2013;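 active = fitted rise in melting shift crosses a set limit at or below the top valid dose tested; inconclusive = flat fit at mid-level activity, or a poor quality fit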
FGF22 TSA: binders of human FGF22 protein, dose response, FGF22 synaptogenesis inhibitor project, biophysical, thermal shift, dry powder; shares compounds with FGF22 binding-1; Thermal shift assay, SYPRO orange, melting temperature shift; Tm shift (activity), % at 38 µM; 50 tested, under 10 active; AID 743017, 2013;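 active = compounds whose fitted dose curve of melting temperature shift rises past a set threshold within the tested doses; inconclusive = flat curve at moderate activity, or poor curve fit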
SYPRO no-protein: compound-only thermal shift signal without protein, dose response, artefact control for FGF22 binder project, biochemical, cherry-picked samples, RT-PCR instrument; hit rate 2% among 1,000; compound-only SYPRO orange thermal shift counter-screen, no protein; shares compounds with FGF22 binding-1; AC50, µM (titrated, usually from 38 µM);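 active = rising signal whose fitted curve reaches the 0.54 level within the top valid dose, showing a melting point, actives reach about 13 µM in these data; inactive = the rest, including activity in the opposite direction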; also: value is where the raw curve crosses a fixed level and not half-maximal
Hits are given with their value; n = inactive; u = inconclusive; x = not tested or not shown; ! = not active in a repeat.

SMILES	FGF22 binding-1	E-sel inducer	SIRT5 inh	S100A4 MyoIIA	miR-122 sensor	FGF22 binding-2	SYPRO no-protein	others
COc1ccc(NC(=O)N2CCCCN3[C@H](C2)[C@@H](c2ccc(-c4ccccc4F)cc2)[C@@H]3CO)cc1	n	n	n	n	n	x	x
COc1ccc(CN(C)C[C@@H]2Oc3c(NC(=O)C4CCCCC4)cccc3C(=O)N([C@@H](C)CO)C[C@@H]2C)cc1	n	n	n	n	n	x	x
CCN1[C@@H]2c3ccc(-c4cccc(F)c4)c(=O)n3C[C@@H]2[C@@H](CO)[C@@H]1C(=O)NCCCN(C)C	x	n	n	n	x	x	x
C[C@H](CO)N1C[C@H](C)[C@H](CN(C)S(=O)(=O)c2ccc(F)cc2)Oc2ccc(NC(=O)c3ccncc3)cc2C1=O	1.9	n	n	n	n	n	n
C/C=C/c1ccc2c(c1)O[C@@H](CN(C)Cc1ccncc1)[C@@H](C)CN([C@@H](C)CO)S2(=O)=O	1.6	n	n	n	n	n	n
COc1ccc(OC)c(NC(=O)NNC(=O)CCCOc2ccc(Cl)cc2C)c1	1.7	x	n	n	x	n	n
CCNC(=O)[C@H]1[C@H](CO)[C@H]2Cn3c(ccc(-c4cccc(C(=O)N(C)C)c4)c3=O)[C@@H]1N2	x	n	n	n	x	x	x
O=C(CN1C(=O)NC(Cc2c[nH]c3ccccc23)C1=O)Nc1ccc(Br)cc1F (centres undefined)	2.3	n	n	n	x	n	n
COc1ccc(/C=N/N2C(C)CCCC2C)cc1OC (centres undefined)	38	n	n	n	n	n	n
CCOC(=O)c1sc(NC(=O)Nc2ccccc2Cl)cc1C	x	x	x	x	n	x	x
CCC(=O)N1C[C@@H](C)[C@@H](OC)CN(C)C(=O)c2ccc(NC(=O)Nc3ccc(Cl)cc3)cc2OC[C@@H]1C	n	n	n	x	x	x	x
O=C(Nc1ccc2c(c1)[C@@H]1C[C@H](CC(=O)N3CCCCC3)O[C@@H](CO)[C@@H]1O2)NC1CCCC1	20	n	n	n	n	n	n
CCCC(=O)Nc1ccc2c(c1)C(=O)N(C)C[C@H](OC)[C@@H](C)CN(C(=O)c1ccncc1)[C@@H](C)CO2	x	n	n	n	x	x	x
C[C@H]1CCCCO[C@@H](CN(C)C(=O)Cc2ccccc2)[C@@H](C)CN([C@@H](C)CO)C(=O)c2cc(NC(=O)Cc3ccccc3)ccc2O1	n	n	n	n	n	x	x
O=C(CN1C(=O)NC(Cc2c[nH]c3ccccc23)C1=O)Nc1ccccc1Br (centres undefined)	n	n	n	n	n	x	x
CN1C(=O)c2cc(NC(=O)c3cccc(F)c3)ccc2OC[C@@H]2O[C@H](CC(=O)NCC3CCCCC3)CC[C@@H]21	2.3!	n	n	u	x	n	n
C[C@H](CO)N1C[C@H](C)[C@@H](CN(C)S(=O)(=O)c2ccccc2)Oc2ccc(NS(=O)(=O)c3cn(C)cn3)cc2C1=O	2.3!	n	n	n	n	n	n
C[C@@H]1CN([C@H](C)CO)C(=O)CCCn2nncc2CO[C@H]1CN(C)S(=O)(=O)c1ccc(F)cc1	1.2!	n	n	n	n	n	n
COc1ccc(S(=O)(=O)NCC(=O)Nc2ccc(F)cc2)cc1	n	x	n	n	n	x	x
COc1ccc(-c2cn(CC[C@@H]3CC[C@@H](NC(=O)Nc4ccc(F)cc4)[C@H](CO)O3)nn2)cc1	x	n	x	x	x	n	n
O=C(OCC(=O)c1ccc(Cl)s1)c1ccc2ccccc2n1	1.7	x	n	n	n	n	n
O=C(NCC[C@@H]1CC[C@@H](NS(=O)(=O)c2ccccc2)[C@@H](CO)O1)c1ccc2c(c1)OCO2	1.4	n	n	n	x	n	n
CN1C(=O)c2cc(NC(=O)c3ccccc3Cl)ccc2OC[C@@H]2O[C@@H](CC(=O)NCC(F)(F)F)CC[C@H]21	36.0	x	n	126.7	x	n	n
CN1C(=O)c2cc(NC(=O)c3cccc(F)c3)ccc2OC[C@H]2O[C@@H](CC(=O)N3CCc4ccccc4C3)CC[C@H]21	1.3	n	n	n	n	n	n
CCCN(C)C[C@@H]1Oc2cc(C#CC(C)(C)O)ccc2S(=O)(=O)N([C@@H](C)CO)C[C@@H]1C	1.3	n	n	n	n	n	n
SMILES	FGF22 binding-1	E-sel inducer	SIRT5 inh	S100A4 MyoIIA	miR-122 sensor	FGF22 binding-2	SYPRO no-protein	others
O=C(NCc1ccc(Cl)cc1)c1n[nH]c([N+](=O)[O-])c1Cl	4.2	x	n	n	x	n	n
N#Cc1c(-c2ccccc2)nc(-c2ccncc2)[nH]c1=O	1.6	n	n	n	n	n	n
CC(C)CC#Cc1ccc2c(c1)O[C@@H](CN(C)C(=O)Nc1ccccc1)[C@H](C)CN([C@H](C)CO)S2(=O)=O	n	n	n	n	n	x	x
CCS(=O)(=O)NCC[C@@H]1CC[C@@H](NC(=O)C2CCCCC2)[C@H](CO)O1	x	n	x	x	x	x	x
CC1CN(C(=O)C(C)N2CCN(c3cccc(Cl)c3)CC2)CC(C)O1 (centres undefined)	n	x	n	n	x	x	x
C[C@H]1CN([C@@H](C)CO)C(=O)Cc2cc(NC(=O)Nc3ccccc3)ccc2O[C@H]1CN(C)Cc1ccc(C(F)(F)F)cc1	n	n	n	n	n	x	x
CC(C)CC#Cc1ccc2c(c1)O[C@@H](CN(C)Cc1ccccn1)[C@@H](C)CN([C@@H](C)CO)S2(=O)=O	n	n	n	n	n	x	x
Cc1cc(C)c(S(=O)(=O)NCCOc2ccccc2)c(C)c1-n1cnnn1	n	x	n	n	n	x	x
Cc1nnc(SCC(=O)NNC(=O)c2ccco2)n1-c1ccccc1	n	n	n	n	n	x	x
Cn1cnc(S(=O)(=O)N2C[C@H](O)COC[C@@H]3O[C@@H](CC(=O)NCc4ccc(F)cc4)CC[C@H]32)c1	3.0	n	n	n	n	n	n
C[C@@H]1CN([C@@H](C)CO)C(=O)c2cc(-c3ccccc3)cnc2O[C@@H]1CN(C)C(=O)c1cccnc1	n	n	n	n	n	x	x
O=C(Nc1cccnc1)c1ccc(-c2ccccc2)cc1	n	x	n	n	n	x	x
C=CCN(C(=O)c1csnn1)C(C(=O)NC1CCCCC1)c1ccc(Cl)cc1 (centres undefined)	1.5	x	n	n	n	n	n

Bioassay records deposited in PubChem by Broad Institute.
